Test system: Fibroblast
Assay: Multiplex assay against human fibroblast
Assay type: toxicity, cell-based
Method in brief: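 Imaging took place on a CQ1 microscope at 37°C and 5% CO2 once compound had been added to live cells stained at seeding with Hoechst33342, BioTracker Green Microtubule Cytoskeleton Dye, MitoTracker Red and Annexin V Alexa Fluor 680. CellPathfinder machine-learning gating classed cells as Hoechst high-intensity objects or normal cells, classed normal cells as having healthy, pyknosed or fragmented nuclei, and classed pyknosed cells as mitotic or apoptotic. Tubulin, mitochondrial-mass and membrane-permeability phenotypes are per cents of the healthy-nucleus cells.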

[1] = 12 h, 1 µM, compound concentration 1 uM, replicate 1
[2] = 12 h, 1 µM, compound concentration 1 uM, replicate 2
[3] = 12 h, 10 µM, compound concentration 10 uM, replicate 1
[4] = 12 h, 10 µM, compound concentration 10 uM, replicate 2
[5] = 24 h, 1 µM, compound concentration 1 uM, replicate 1
[6] = 24 h, 1 µM, compound concentration 1 uM, replicate 2
[7] = 24 h, 10 µM, compound concentration 10 uM, replicate 1
[8] = 24 h, 10 µM, compound concentration 10 uM, replicate 2
[9] = 48 h, 1 µM, compound concentration 1 uM, replicate 1
[10] = 48 h, 1 µM, compound concentration 1 uM, replicate 2
[11] = 48 h, 10 µM, compound concentration 10 uM, replicate 1
[12] = 48 h, 10 µM, compound concentration 10 uM, replicate 2

## COC[C@@H](c1ccc(C(F)(F)F)cc1)N1CCN(C2(C)CCN(C(=O)c3c(C)ncnc3C)CC2)C[C@@H]1C.O=C(O)/C=C\C(=O)O [VICRIVIROC MALEATE]
[1]
  Population Apoptotic (%): 36%
  Population Fragmented Nuclei (%): 23%
  Population Healthy Nuclei (%): 53%
  Population Hoechst High Intensity Objects (%): 4%
  Population Membrane Permeable-Phenotype (%): 2%
  Population Mitochondria Different-Phenotype (%): 11%
  Population Mitotic Cells (%): 63%
  Population Normal (%): 95%
  Population Pyknosed Nuclei (%): 22%
  Population Tubulin-Different-Phenotype (%): 16%
  Total Cell Count: 138
[2]
  Population Healthy Nuclei (%): 51%
  Population Membrane Permeable-Phenotype (%): 5%
  Population Mitochondria Different-Phenotype (%): 13%
  Population Pyknosed Nuclei (%): 25%
  Population Tubulin-Different-Phenotype (%): 41%
  Total Cell Count: 190
[3]
  Population Apoptotic (%): 58%
  Population Fragmented Nuclei (%): 26%
  Population Healthy Nuclei (%): 59%
  Population Hoechst High Intensity Objects (%): 17%
  Population Membrane Permeable-Phenotype (%): 2%
  Population Mitochondria Different-Phenotype (%): 4%
  Population Mitotic Cells (%): 41%
  Population Normal (%): 82%
  Population Pyknosed Nuclei (%): 14%
  Population Tubulin-Different-Phenotype (%): 45%
  Total Cell Count: 208
[4]
  Population Apoptotic (%): 33%
  Population Fragmented Nuclei (%): 48%
  Population Healthy Nuclei (%): 33%
  Population Hoechst High Intensity Objects (%): 20%
  Population Membrane Permeable-Phenotype (%): 12%
  Population Mitotic Cells (%): 66%
  Population Normal (%): 79%
  Population Pyknosed Nuclei (%): 18%
  Population Tubulin-Different-Phenotype (%): 67%
  Total Cell Count: 186
[5]
  Population Apoptotic (%): 66%
  Population Fragmented Nuclei (%): 21%
  Population Healthy Nuclei (%): 57%
  Population Hoechst High Intensity Objects (%): 3%
  Population Membrane Permeable-Phenotype (%): 1%
  Population Mitochondria Different-Phenotype (%): 7%
  Population Mitotic Cells (%): 33%
  Population Normal (%): 96%
  Population Pyknosed Nuclei (%): 20%
  Population Tubulin-Different-Phenotype (%): 18%
  Total Cell Count: 138
[6]
  Population Apoptotic (%): 30%
  Population Fragmented Nuclei (%): 28%
  Population Healthy Nuclei (%): 50%
  Population Membrane Permeable-Phenotype (%): 8%
  Population Mitochondria Different-Phenotype (%): 20%
  Population Mitotic Cells (%): 69%
  Population Pyknosed Nuclei (%): 21%
  Population Tubulin-Different-Phenotype (%): 41%
  Total Cell Count: 204
[7]
  Population Apoptotic (%): 73%
  Population Fragmented Nuclei (%): 23%
  Population Healthy Nuclei (%): 64%
  Population Hoechst High Intensity Objects (%): 12%
  Population Membrane Permeable-Phenotype (%): 0%
  Population Mitochondria Different-Phenotype (%): 5%
  Population Mitotic Cells (%): 26%
  Population Normal (%): 87%
  Population Pyknosed Nuclei (%): 11%
  Population Tubulin-Different-Phenotype (%): 42%
  Total Cell Count: 196
[8]
  Population Apoptotic (%): 42%
  Population Fragmented Nuclei (%): 46%
  Population Healthy Nuclei (%): 39%
  Population Hoechst High Intensity Objects (%): 21%
  Population Membrane Permeable-Phenotype (%): 8%
  Population Mitochondria Different-Phenotype (%): 12%
  Population Mitotic Cells (%): 57%
  Population Normal (%): 78%
  Population Pyknosed Nuclei (%): 14%
  Population Tubulin-Different-Phenotype (%): 60%
  Total Cell Count: 183
[9]
  Population Apoptotic (%): 59%
  Population Fragmented Nuclei (%): 21%
  Population Healthy Nuclei (%): 56%
  Population Hoechst High Intensity Objects (%): 3%
  Population Membrane Permeable-Phenotype (%): 0%
  Population Mitochondria Different-Phenotype (%): 7%
  Population Mitotic Cells (%): 40%
  Population Normal (%): 96%
  Population Pyknosed Nuclei (%): 21%
  Population Tubulin-Different-Phenotype (%): 34%
  Total Cell Count: 127
[10]
  Population Apoptotic (%): 53%
  Population Fragmented Nuclei (%): 33%
  Population Healthy Nuclei (%): 50%
  Population Hoechst High Intensity Objects (%): 5%
  Population Membrane Permeable-Phenotype (%): 9%
  Population Mitochondria Different-Phenotype (%): 19%
  Population Mitotic Cells (%): 46%
  Population Normal (%): 95%
  Population Pyknosed Nuclei (%): 15%
  Population Tubulin-Different-Phenotype (%): 58%
  Total Cell Count: 180
[11]
  Population Apoptotic (%): 73%
  Population Fragmented Nuclei (%): 23%
  Population Healthy Nuclei (%): 65%
  Population Hoechst High Intensity Objects (%): 14%
  Population Membrane Permeable-Phenotype (%): 0%
  Population Mitochondria Different-Phenotype (%): 5%
  Population Mitotic Cells (%): 26%
  Population Normal (%): 85%
  Population Pyknosed Nuclei (%): 10%
  Population Tubulin-Different-Phenotype (%): 48%
  Total Cell Count: 206
[12]
  Population Apoptotic (%): 53%
  Population Fragmented Nuclei (%): 54%
  Population Healthy Nuclei (%): 35%
  Population Hoechst High Intensity Objects (%): 20%
  Population Membrane Permeable-Phenotype (%): 9%
  Population Mitochondria Different-Phenotype (%): 10%
  Population Mitotic Cells (%): 46%
  Population Normal (%): 79%
  Population Pyknosed Nuclei (%): 9%
  Population Tubulin-Different-Phenotype (%): 61%
  Total Cell Count: 193

Reference: ChEMBL document CHEMBL5058577, “EUbOPEN Chemogenomics Library 2 (Multiplex)” (2022)
